# A selection: hits, their analogues and other compounds. The true share with any hit is near 2.4%.
# MT1-MMP act inh = blockers of MT1-MMP proenzyme processing, primary screen, HT1080 RFP-PRO-GFP cells, GFP/RFP fluorescence; GFP/RFP ratio fluorescence, overnight; percent of plate control window, DMSO zero; GFP/RFP ratio change, % at 20 µM; 360,000 tested, 0.061% active;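 active means GFP/RFP ratio change of at least 30% with cell ATP level not reduced by more than half and red fluorescence within 50% of control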
#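 system = RFP-PRO-GFP reporter HT1080 cells | dosing = 20 µM single dose, 1% DMSO | timing = overnight cell settling, then overnight compound exposure, 37 °C, 5% CO2 | read-out basis = GFP/RFP fluorescence ratio | controls = DMSO and RFP-L50D-GFP cell wells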
# NRP1-CendR mod = modulators of CendR peptide binding to NRP-1, primary screen, biochemical, fluorescence polarization, uHTS; FAM-RPARPAR peptide binding to NRP-1; inhibition, % at 25 µM; 360,000 tested, 0.85% active; AID 602438, 2012;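 active means inhibition or corrected inhibition above about 18%, plus a signal ratio from 0.5 to 1.5, limit read from the data, passing the limit was not always enough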
# Target sequence (O14786 whole entry, looked up): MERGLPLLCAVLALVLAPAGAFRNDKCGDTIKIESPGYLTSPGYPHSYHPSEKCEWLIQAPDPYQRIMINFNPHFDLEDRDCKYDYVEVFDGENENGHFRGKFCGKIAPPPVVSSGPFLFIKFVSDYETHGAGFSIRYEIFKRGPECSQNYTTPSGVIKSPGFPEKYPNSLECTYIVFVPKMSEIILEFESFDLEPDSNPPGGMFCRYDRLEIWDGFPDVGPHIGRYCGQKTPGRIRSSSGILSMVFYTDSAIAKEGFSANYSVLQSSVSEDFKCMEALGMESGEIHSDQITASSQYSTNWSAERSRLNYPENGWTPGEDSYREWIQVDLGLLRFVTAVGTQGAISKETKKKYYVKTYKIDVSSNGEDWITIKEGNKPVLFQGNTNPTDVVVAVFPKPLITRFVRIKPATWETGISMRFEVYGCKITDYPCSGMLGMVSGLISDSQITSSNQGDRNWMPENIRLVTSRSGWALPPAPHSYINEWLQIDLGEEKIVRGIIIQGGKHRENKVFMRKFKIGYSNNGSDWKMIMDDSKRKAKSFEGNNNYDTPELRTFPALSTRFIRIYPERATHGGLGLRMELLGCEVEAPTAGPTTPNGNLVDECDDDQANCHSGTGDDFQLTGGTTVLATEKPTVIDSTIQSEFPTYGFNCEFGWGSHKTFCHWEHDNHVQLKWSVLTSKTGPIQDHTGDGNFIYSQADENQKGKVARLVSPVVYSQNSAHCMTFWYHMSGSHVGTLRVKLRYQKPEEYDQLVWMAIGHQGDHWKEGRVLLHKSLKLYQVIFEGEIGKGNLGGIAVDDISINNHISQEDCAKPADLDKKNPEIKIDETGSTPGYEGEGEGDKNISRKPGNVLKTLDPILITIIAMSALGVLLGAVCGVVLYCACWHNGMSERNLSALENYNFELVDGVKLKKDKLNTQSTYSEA
# beta cell repl = inducers of MIN6 beta-cell proliferation, primary screen, ATP luminescence, uHTS; MIN6 cells proliferation, ATPlite luminescence, 48 h; cells starved in 0.2% serum; 100% = growth in 10% serum; proliferation, % at 10 µM; 330,000 tested, 0.29% active; AID 2380, 2010;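 active means compounds whose signal lies at least 3.5 SD above the mean of all wells on their plate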;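 further: 0% = DMSO-treated cells in low-serum medium and 100% = 10% serum control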
# SENP1 inh = human SENP1 catalytic domain inhibitors, primary screen, biochemical, FRET, uHTS; Sentrin-specific protease 1 (Homo sapiens), Q9P0U3; recombinant SENP1 catalytic domain, CyPet-SUMO1-YPet FRET cleavage; inhibition, % at 10 µM; 360,000 tested, 0.21% active; AID 624204, 2012;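 active means inhibition at least 30% at 10 µM, raw YFP signal under a set limit, fluorescence ratio 0.5 to 1.5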;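 further: 0% = enzyme with DMSO and 100% = no enzyme wells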
#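 system = hSENP1 catalytic domain, recombinant | reagent = SFCypet-SUMO1-SFYpet substrate at 25 nM | doses = one dose per compound, 10 µM, 0.5% DMSO | incubation = enzyme reaction for 50 min at room temperature, dark | measured by = FRET, CFP and YFP emission | controls = no-enzyme low, enzyme-DMSO high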
# Myeloid diff MLP = induction of myeloid progenitor differentiation, primary screen, cell-based, flow cytometry, MLPCN library | ER-HoxA9 myeloid progenitors, lysozyme-GFP differentiation | calls only at 10 µM | 360,000 tested, 1% active;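 active means normalized GFP-positive differentiation at or above the plate's own cutoff, the solvent-only control mean plus 3 SD; inconclusive means no clear call, values can overlap the other calls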;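 further: cells exposed to compound for four days before flow analysis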
# DAGLB inh = DAGLB lipase inhibitors, primary screen, biochemical, fluorescence, HTS | Diacylglycerol lipase-beta (Homo sapiens), Q8NCG7 | HEK293T DAGLB membrane lysate, EnzChek fluorogenic substrate | inhibition, % at 5.17 µM | 340,000 tested, 0.059% active | AID 504411, 2011; in the data active means inhibition above about 34%;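 further: 0% = enzyme with vehicle and 100% = wells lacking enzyme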
# Myeloid diff CP1 = inducers of myeloid progenitor differentiation, confirmation, cell-based, GFP/Mac1 flow cytometry, cherry pick 01. shares compounds with Myeloid diff MLP. ER-HoxA9 myeloid progenitors, GFP/Mac1 double-positive flow. calls only. 2,300 tested, 2% active. AID 651706, 2012;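 active means share of green or green-and-red cells above 9 and 9% in run 1 or 4 and 3% in run 2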
# GFP autofluor = flagged as fluorescent in myeloid differentiation counter-screen. AID 651707. fluorescence response, % (test concentration not listed). ER-HoxA9 myeloid progenitors, no estrogen, GFP autofluorescence flow cytometry; vehicle wells 0%, positive control 100%. shares compounds with Myeloid diff MLP. 2,300 tested, 7.4% active;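 active means over 5% cells positive for green fluorescent reporter, or over 2% positive for both it and APC stain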;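 further: range taken on the double positive population between DMSO and positive control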
# An asterisk follows results filed as active; i = inactive; ? = inconclusive; . = no result shown; + = active, no number.
SMILES,MT1-MMP act inh,NRP1-CendR mod,beta cell repl,SENP1 inh,Myeloid diff MLP,DAGLB inh,Myeloid diff CP1,GFP autofluor
N#C/C(=C/c1ccc(-c2ccc([N+](=O)[O-])cc2)o1)c1nnc(N2CCOCC2)n1-c1ccccc1,-108,-72,.,-35,+,-1,i,4
O=C(O)c1ccccn1,2,5,4,2,i,2,.,.
CCN(CC)C(=O)CSc1nc(-c2ccco2)cc(C(F)(F)F)c1C#N,-3,2,-1,-2,i,1,.,.
O=C(CCC(=O)c1cccs1)NNC(=O)c1cccc(Cl)c1,3,-5,-6,-1,i,-5,.,.
O=C(COC(=O)COc1cccc2ccccc12)NCC(F)(F)F,-3,-4,-3,-1,i,0,i,0
C[C@@H]1CN([C@@H](C)CO)S(=O)(=O)c2ccc(Br)cc2O[C@@H]1CN(C)Cc1cccnc1,2,-3,.,0,i,-3,.,.
O=C(c1ccoc1)N1CCC2(CC1)Oc1ccc(Cl)cc1C(=O)C21CC(c2ccc(Cl)cc2)=NO1 (stereo unspecified),-1,-2,-8,-2,i,-5,.,.
CCOc1cccc(-c2nnc(SCC(=O)Nc3cccc(OC)c3)n2N)c1,2,0,.,0,i,3,.,.
COc1ccccc1CNC(=O)CSc1ccsc1[N+](=O)[O-],6,15,-2,-3,i,-2,i,1
CC(CCc1ccccc1)NC(=O)c1nnc(Cc2ccc(Cl)cc2)o1 (stereo unspecified),.,1,-3,2,i,-6,i,0
O=C(NCCc1ccco1)C(=O)NCC1CCCN1S(=O)(=O)c1ccccc1 (stereo unspecified),1,2,-5,-7,+,-2,i,0
CC(C)(C)C(=O)Nc1ccc(-c2cn3ccsc3n2)cc1,9,4,-3,3,i,3,i,0
COC(=O)c1ccc(NC(=O)Nc2ccccc2C)cc1,10,2,-3,3,i,-3,i,1
CC(=O)Nc1ccc(S(=O)(=O)N2CCN(CC(O)COc3ccc4ccccc4c3)CC2)cc1 (stereo unspecified),-1,3,-3,0,i,-1,i,0
CCNCCNC(=O)c1c(O)c2cccc3c2n(c1=O)CCC3,2,-3,1,0,i,3,i,0
CC(C)c1ccccc1NC(=O)COC(=O)Cc1c[nH]c2ccccc12,0,0,0,4,i,-3,.,.
COc1ccc(CCC(N)=O)cc1OC,-4,4,-2,3,i,-1,.,.
COc1ccc([C@H]2C[C@@H](n3cc(COC(=O)c4ccccc4)nn3)[C@H](O)CN2C(=O)C2CCCCC2)cc1,2,-1,.,2,i,-6,.,.
Cc1ccc(-c2noc(CN(C(=O)CCN3C(=O)c4ccccc4C3=O)C(C)C)n2)cc1,24,1,0,5,+,-2,i,0
COc1cc(F)c(C(=O)NC(C)(C)CO)cc1OC,0,-19,3,1,i,0,.,.

# Source: PubChem (several laboratories)
